The list is not random: actives were taken first. Their share in the collection is about 2.3%.
TRPC4 inh: TRPC4 (mouse) channel inhibition; Q9QUQ5; HEK293 TRPC4beta/mu-opioid, DAMGO-evoked Fluo4 calcium flux; active compounds read low; B-score at 10 µM; actives 0.39% (n = 300,000); AID 2247;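 active = B-score over 3 SD under the library average, no early fluorescence shift, positive overall ratio signal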
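Assay system: TRPC4beta/mu-opioid receptor HEK293 cell line; compound dosing: single concentration per test compound; detection: Fluo4 Ca2+ flux fluorescence; evaluation: per-well B score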
TRPC4 agonist: TRPC4 (mouse) channel activation; Q9QUQ5; HEK293 TRPC4beta/mu-opioid, Fluo4 calcium fluorescence; active compounds read high; B-score at 10 µM; actives 0.49% (n = 310,000); AID 2237;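 active = B-score above 5 SD of library B-scores, and initial fluorescence ratio not above library mean plus 5 SD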;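 note: positive B-score marks a calcium rise read as TRPC4 activation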
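Test system: HEK293 cells stably co-expressing mouse TRPC4beta and mu-opioid receptor | Schedule: Fluo4 dye loading 45 min at room temperature, 110 s recording | Measured by: Kinetic Fluo4 calcium fluorescence, 5 s baseline at 1 Hz | Evaluation: B score of integrated ratio | Controls: Buffer (low) and maximal DAMGO (high)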
TRPC4 PAM: allosteric potentiators of mouse TRPC4 channel. Q9QUQ5. HEK293 TRPC4beta/mu-opioid, DAMGO EC20, Fluo-4 Ca2+ flux; active compounds read high. B-score at 10 µM. actives 0.42% (n = 310,000);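 active = B-score of calcium response area above 5 SD of library B-scores, with initial fluorescence ratio within 5 SD of library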
TRPC6 inhibitor: blocks the mouse TRPC6 cation channel. actives 1.1% (n = 310,000). HEK293-TRPC6, membrane potential dye, ACh-evoked depolarization; active compounds read low. B-score at 10 µM. Q61143;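 active = B-score under library mean minus 3 SD, initial fluorescence not abnormally high, positive integrated signal ratio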;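 note: B-score derived from integrated fluorescence ratio over the kinetic read; more negative B-score means stronger inhibition of depolarization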
TRPC6 act: activators of mouse TRPC6 channel. Q61143. HEK293-TRPC6 membrane potential dye fluorescence; active compounds read high. B-score at 10 µM. actives 0.13% (n = 310,000);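 active = B-score of the integrated fluorescence ratio above library mean plus 3 SD, and starting fluorescence ratio within library mean plus 5 SD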;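 note: higher score means more depolarization so channel activation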
TRPC4 spec 2: second selectivity test of TRPC6 inhibitors: effect on mouse TRPC4. shares compounds with TRPC6 inhibitor. inhibition, % at 10 µM. actives 42% (n = 920). HEK293 TRPC4/MOR, membrane potential dye fluorescence; channel activated by saturating DAMGO dose;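 active = compounds whose fluorescence signal differed from control wells by over 3 SD, either direction, in both duplicate plates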
TRPC4 spec: selectivity of TRPC6 inhibitors: effect on mouse TRPC4; HEK293 TRPC4/mu-opioid, membrane potential fluorescence; actives 61% (n = 920); shares compounds with TRPC6 inhibitor; activity change, negative = inhibition, % at 10 µM;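 active = rise or fall in signal beyond 3 SD of buffer-only wells in both replicate plates, either sign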;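 note: integrated kinetic ratio of fluorescence range over baseline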
HEK293 MPD ctr 2-1: second check of TRPC6 inhibitor effects in parental HEK293 cells; AID 2779; shares compounds with TRPC6 inhibitor; parental HEK293 membrane potential dye fluorescence; maximal acetylcholine challenge after compound addition; actives 31% (n = 920); signal change vs control, % at 10 µM;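 active = membrane potential signal moving either way by over 3 SD of the maximum-effect control, in both duplicate plates, meaning non-specific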
HEK293 MPD ctr-1: parental HEK293 nonspecific activity of TRPC6 inhibitors. shares compounds with TRPC6 inhibitor. parental HEK293 membrane potential dye fluorescence. membrane potential signal change, % at 10 µM. actives 60% (n = 920). AID 2780;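 active = membrane potential signal shifting up or down by more than 3 SD of buffer-only wells, on both duplicate plates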
HEK293 MPD ctr-2: counter-screen for TRPC6 modulators: effect in parental HEK293 cells; actives 51% (n = 2,400); AID 488924; membrane potential signal change, % at 10 µM; shares compounds with TRPC6 inhibitor; membrane potential dye fluorescence;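 active = membrane potential signal moves up or down beyond 5 SD from buffer-only wells, on both duplicate plates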
HEK293 MPD ctr 2-2: second check of TRPC6 modulator effects in parental HEK293 cells. actives 14% (n = 2,400). AID 488926. membrane potential dye fluorescence; after compound, maximal acetylcholine stimulation. inhibition, % at 10 µM. shares compounds with TRPC6 inhibitor;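 active = membrane potential signal drops by more than 5 SD from the mean control signal, in both duplicate plates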
TRPC4 ctr mod: mouse TRPC4 off-target activity of TRPC6 modulators | actives 69% (n = 2,400) | shares compounds with TRPC6 inhibitor | AID 488927 | HEK293 TRPC4/mu-opioid, membrane potential fluorescence | percent change from control (negative = decrease, positive = increase), % at 10 µM;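 active = membrane potential signal moved up or down beyond 5 SD of buffer control wells, in both duplicate plates, actives on both sides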
TRPC4 ctr inh 2: mouse TRPC4 off-target activity of TRPC6 modulators, second screen; shares compounds with TRPC6 inhibitor; HEK293 TRPC4/mu-opioid, membrane potential dye fluorescence; stimulated with maximal-effect DAMGO; inhibition, % at 10 µM; actives 55% (n = 2,400); AID 488928;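 active = drop in membrane potential signal beyond 5 SD of the control wells in both duplicate plates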;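 note: TRPC4 counter screen for TRPC6 hits run under conditions tuned for TRPC6 not TRPC4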
TRPC6 block conf: mouse TRPC6 inhibitor confirmation | shares compounds with TRPC6 inhibitor | HEK293-TRPC6, membrane potential dye, ACh-evoked depolarization | inhibition, % at 10 µM | actives 43% (n = 3,300);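 active = fluorescence ratio falls more than 5 SD below the full-stimulation control mean, in both duplicate runs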;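 note: integrated fluorescence ratio of peak minus minimum over baseline after agonist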
TRPC6 act confirm: mouse TRPC6 activator confirmation; shares compounds with TRPC6 inhibitor; HEK293-TRPC6 membrane potential dye fluorescence, FDSS; activation, % at 10 µM; actives 11% (n = 2,800); AID 488961;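 active = ratio signal rise beyond 5 SD above unstimulated control wells' mean, seen in both duplicate runs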
Of the large screens only hits and unclear results are named; the others gave an inactive call (follow-up assays come after a bar, where shown).

Nc1c([N+](=O)[O-])cc(F)c(N2CCNCC2)c1Br	TRPC4 PAM 23, TRPC6 inhibitor -5.9 | HEK293 MPD ctr-2 -128% | HEK293 MPD ctr 2-2 inactive | TRPC4 ctr mod -22% | TRPC4 ctr inh 2 34% | TRPC6 block conf 39% | TRPC6 act confirm inactive
CC[n+]1c(/C=C/N(C)c2ccccc2)sc2ccc(Cl)cc21	TRPC6 inhibitor -6.3 | HEK293 MPD ctr-2 inactive | HEK293 MPD ctr 2-2 96% | TRPC4 ctr mod inactive | TRPC4 ctr inh 2 36% | TRPC6 block conf 46% | TRPC6 act confirm inactive
CCOC(=O)Cn1cc(C(=O)c2ccccc2)c2ccccc21	none
CCOC(=O)C1(CCc2ccccc2)CCN(Cc2cccc3cnccc23)CC1	none
C/C=C1/CC(C)C(C)(O)C(=O)OCC2CCN3CCC(OC1=O)C23 (stereo not drawn)	TRPC6 inhibitor -6.2 | HEK293 MPD ctr-2 inactive | HEK293 MPD ctr 2-2 81% | TRPC4 ctr mod 18% | TRPC4 ctr inh 2 inactive | TRPC6 block conf 78% | TRPC6 act confirm inactive
CCN1CCN(S(=O)(=O)c2ccc(Cl)c(C(=O)Nc3ccc(C(=O)N(CC)CC)cc3)c2)CC1	TRPC4 agonist 48
O=C(NC1CN2CCC1CC2)c1cc(Cl)c([N+](=O)[O-])c2nc[nH]c12 (stereo not drawn)	TRPC6 inhibitor -5.9 | HEK293 MPD ctr-2 -218% | HEK293 MPD ctr 2-2 inactive | TRPC4 ctr mod -33% | TRPC4 ctr inh 2 inactive | TRPC6 block conf inactive | TRPC6 act confirm inactive
Cc1ccc2c(c1)[C@@H]1CN(C)CC[C@@H]1N2C(=O)Nc1cccc(C(F)(F)F)c1	TRPC6 inhibitor -5.9 | HEK293 MPD ctr-2 inactive | HEK293 MPD ctr 2-2 inactive | TRPC4 ctr mod -14% | TRPC4 ctr inh 2 47% | TRPC6 block conf inactive | TRPC6 act confirm inactive
CN1CCC(N(C)c2nc(-c3ccccc3)nc3ccccc23)CC1	TRPC4 PAM 15, TRPC6 inhibitor -7.61 | HEK293 MPD ctr-2 -305.5% | HEK293 MPD ctr 2-2 87.5% | TRPC4 ctr mod -54.0% | TRPC4 ctr inh 2 65.5% | TRPC6 block conf 74.5% | TRPC6 act confirm inactive
CC(C)C[C@H](NC(=O)[C@@H]1CCCN1C(=O)[C@@H](N)Cc1ccc(O)cc1)C(=O)NCC(N)=O	TRPC4 agonist 53
CN1CCN(c2ccc(S(C)(=O)=O)cc2[N+](=O)[O-])CC1	none

Bioassay records from PubChem.
